According to ChEMBL document CHEMBL1154141, “Meroditerpenoids and derivatives from the brown alga Cystoseira baccata and their antifouling properties” (J Nat Prod, 2008):
Values after ≈ are worked out from the molar mass of the structure shown. Active and inactive are the calls of the source. No cut-off for these calls is given here.

How the values were obtained:
Cylindrotheca closterium = assay: Antimicrobial activity against Cylindrotheca closterium AC 170 after 48 hrs; assay type: functional, organism-based
Summary of the method: (§1)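 Microalgal cultures (0.4 μg/mL chlorophyll A) in F/2 medium were incubated with compound for 48 h at 18 °C under a 15:9 light:dark cycle with cool-white fluorescent light at 54 μmol photons/m²·s. Relative optical density at 600 nm gave the MIC versus a seawater control.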

[1] = system: Pseudoalteromonas distincta; assay: Antibacterial activity against Pseudoalteromonas elyakovii ATCC 700519 after 48 hrs by microtiter broth dilution method; assay type: functional; details: ATCC 700519, 48 h
Summary of the method: (§2)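 Marine bacterial strains at 2×10^8 cells/mL were exposed to compound for 48 h at 25 °C in Mueller Hinton broth supplemented with NaCl (15 g/L). MIC was set by microtiter broth dilution against a culture-medium control.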

Vibrio aestuarianus = assay: Antibacterial activity against Vibrio aestuarianus ATCC 35048 after 48 hrs by microtiter broth dilution method; assay type: functional; details: ATCC 35048, 48 h; summary of the method: as §2
Polaribacter irgensii = assay: Antibacterial activity against Polaribacter irgensii ATCC 700398 after 48 hrs by microtiter broth dilution method; assay type: functional; details: ATCC 700398, 48 h; summary of the method: as §2
Salmonella typhimurium = assay: Antibacterial activity against Salmonella Typhimurium ATCC 35986 after 48 hrs by microtiter broth dilution method; assay type: functional, Salmonella enterica subsp. enterica serovar Typhimurium; details: Salmonella enterica, ATCC 35986, 48 h
Summary of the method: (§3)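 Terrestrial bacterial strains at 2×10^8 cells/mL were incubated with compound for 48 h at 25 °C in trypsic soy broth. MIC was read by microtiter broth dilution against a culture-medium control.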

Escherichia coli = assay: Antibacterial activity against Escherichia coli ATCC 35049 after 48 hrs by microtiter broth dilution method; assay type: functional; details: ATCC 35049, 48 h; summary of the method: as §3
Bacillus subtilis = assay: Antibacterial activity against Bacillus subtilis ATCC 55572 after 48 hrs by microtiter broth dilution method; assay type: functional; details: ATCC 55572, 48 h; summary of the method: as §3
[2] = system: Exanthemachrysis gayraliae; assay: Antimicrobial activity against Exanthemachrysis gayraliae AC 15 after 48 hrs; assay type: functional; summary of the method: as §1
[3] = Toxicity against Echinus esculentus larvae after 48 hrs
Summary of the method: (§4)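 Larvae incubated with compounds at 0.5, 1, 2.5, 5, 10, 25, 50 and 100 μg/mL, 10–15 larvae per well in 2 mL solution. Viable larvae counted after 48 h exposure. LC50 is the concentration giving 50% mortality relative to control, derived by curve fitting. Six replicates per test and control, with two batches of organisms.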

[4] = Toxicity against Crassostrea gigas larvae after 48 hrs; summary of the method: as §4
Chrysotila roscoffensis = assay: Antimicrobial activity against Pleurochrysis roscoffensis AC 238 after 48 hrs; assay type: functional, organism-based; summary of the method: as §1
Sargassum muticum = assay: Antimicrobial activity against Sargassum muticum after 48 hrs; assay type: functional, organism-based
Summary of the method: (§5)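 Spores (3000 spores/mL) in F/2 medium were exposed to compound for 48 h at 18 °C under a 15:9 light:dark cycle with cool-white fluorescent light at 54 μmol photons/m²·s. Germination and attachment rates were then scored.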

Ulva intestinalis = assay: Antimicrobial activity against Ulva intestinalis after 48 hrs; assay type: functional, organism-based; summary of the method: as §5
[5] = Inhibition of Mytilus edulis phenoloxidase after 2 hrs
Summary of the method: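 Purified mussel phenoloxidase was preincubated with compound for 2 h. Activity was then followed as the rise in absorbance at 475 nm with L-Dopa (10 mM) as substrate, and percent inhibition was calculated against the control.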

Row | Compound | Activity (Cylindrotheca closterium) | MIC [1] [µg/mL] | MIC (Vibrio aestuarianus) [µg/mL] | MIC (Polaribacter irgensii) [µg/mL] | MIC (Salmonella typhimurium) [µg/mL] | MIC (Escherichia coli) [µg/mL] | MIC (Bacillus subtilis) [µg/mL] | Activity [2] | LC50 at 48 h [3] [µg/mL] | LC50 at 48 h [4] [µg/mL] | Activity (Chrysotila roscoffensis) | MIC ([2]; AC 15, 48 h) [µg/mL] | IC50 (Sargassum muticum) [µg/mL] | IC50 (Ulva intestinalis) [µg/mL] | IC50 [5] [µg/mL]
1 | COc1cc(C)c(O)c(C/C=C(\C)CC2=C(CC(C)(C)O)C(=O)[C@@]3(C)CCC[C@]3(C)C2)c1 | inactive | > 100 | > 100 | > 100 | > 100 | > 100 | > 100 | inactive | > 100 | > 100 | inactive |  |  |  | 
2 | CC1=C(CC(C)(C)O)C(=O)[C@@]2(C)CCC[C@]2(C)C1 | inactive | > 100 | > 100 | > 100 | > 100 | > 100 | > 100 |  | > 100 | > 100 | inactive | 1 (≈ 3.99 µM) | 1 (≈ 3.99 µM) | 1 (≈ 3.99 µM) | 1 (≈ 3.99 µM)
3 | COc1cc(C)c2c(c1)C=C[C@@](C)(CC1=C(CC(C)(C)O)C(=O)[C@@]3(C)CCC[C@]3(C)C1)O2 | inactive | > 100 | > 100 | > 100 | > 100 | > 100 | > 100 | inactive | > 100 | > 100 | inactive |  |  |  | 
4 | CC(=O)/C=C1\C[C@@]2(C)CCC[C@]2(C)C2=C1CC(C)(C)O2 | inactive | > 100 | > 100 | > 100 | > 100 | > 100 | > 100 | inactive | > 100 | > 100 | inactive |  | > 100 | 2.5 (≈ 9.11 µM) | 2.5 (≈ 9.11 µM)
5 | COc1cc(C)c2c(c1)C=C[C@](C)(CC1=C(CC(C)(C)O)C(=O)[C@@]3(C)CCC[C@]3(C)C1)O2 | inactive | > 100 | > 100 | > 100 | > 100 | > 100 | > 100 | inactive | > 100 | > 100 | inactive |  | 2.5 (≈ 5.7 µM) | > 100 | 1 (≈ 2.28 µM)
6 | COc1cc(C)c(O)c(C/C=C(\C)C[C@]2(O)C[C@@]3(C)CCC[C@]3(C)C(=O)[C@@H]2CC(C)(C)O)c1 | inactive | > 100 | > 100 | > 100 | > 100 | > 100 | > 100 | inactive | > 100 | > 100 | inactive |  |  |  | 
